Assay [1] is described as follows: Her2 expression decrease, cell viability multiplex – SKBR3 breast tumor cells, AlphaScreen, ATP viability, primary screen (AID 461).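 For Her2 level: lower value means less Her2 protein in the cells.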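 For viability: percent of carrier control wells set as 100% viability.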 The note with it: SKBR3 Her2 protein level, 18-24 h, measured here: SKBR3 viability, ATP luminescence, at 10 µM. (In Alpha technology, singlet oxygen from a donor bead excites a nearby acceptor bead.)
For assay [2], the target named is Receptor tyrosine-protein kinase erbB-2 (Homo sapiens) (UniProt P04626). Described as above. To be noted: 18-24 h, at 10 µM, stronger effect = lower value.
Receptor tyrosine-protein kinase erbB-2 (Homo sapiens), sequence (P04626 whole entry, looked up): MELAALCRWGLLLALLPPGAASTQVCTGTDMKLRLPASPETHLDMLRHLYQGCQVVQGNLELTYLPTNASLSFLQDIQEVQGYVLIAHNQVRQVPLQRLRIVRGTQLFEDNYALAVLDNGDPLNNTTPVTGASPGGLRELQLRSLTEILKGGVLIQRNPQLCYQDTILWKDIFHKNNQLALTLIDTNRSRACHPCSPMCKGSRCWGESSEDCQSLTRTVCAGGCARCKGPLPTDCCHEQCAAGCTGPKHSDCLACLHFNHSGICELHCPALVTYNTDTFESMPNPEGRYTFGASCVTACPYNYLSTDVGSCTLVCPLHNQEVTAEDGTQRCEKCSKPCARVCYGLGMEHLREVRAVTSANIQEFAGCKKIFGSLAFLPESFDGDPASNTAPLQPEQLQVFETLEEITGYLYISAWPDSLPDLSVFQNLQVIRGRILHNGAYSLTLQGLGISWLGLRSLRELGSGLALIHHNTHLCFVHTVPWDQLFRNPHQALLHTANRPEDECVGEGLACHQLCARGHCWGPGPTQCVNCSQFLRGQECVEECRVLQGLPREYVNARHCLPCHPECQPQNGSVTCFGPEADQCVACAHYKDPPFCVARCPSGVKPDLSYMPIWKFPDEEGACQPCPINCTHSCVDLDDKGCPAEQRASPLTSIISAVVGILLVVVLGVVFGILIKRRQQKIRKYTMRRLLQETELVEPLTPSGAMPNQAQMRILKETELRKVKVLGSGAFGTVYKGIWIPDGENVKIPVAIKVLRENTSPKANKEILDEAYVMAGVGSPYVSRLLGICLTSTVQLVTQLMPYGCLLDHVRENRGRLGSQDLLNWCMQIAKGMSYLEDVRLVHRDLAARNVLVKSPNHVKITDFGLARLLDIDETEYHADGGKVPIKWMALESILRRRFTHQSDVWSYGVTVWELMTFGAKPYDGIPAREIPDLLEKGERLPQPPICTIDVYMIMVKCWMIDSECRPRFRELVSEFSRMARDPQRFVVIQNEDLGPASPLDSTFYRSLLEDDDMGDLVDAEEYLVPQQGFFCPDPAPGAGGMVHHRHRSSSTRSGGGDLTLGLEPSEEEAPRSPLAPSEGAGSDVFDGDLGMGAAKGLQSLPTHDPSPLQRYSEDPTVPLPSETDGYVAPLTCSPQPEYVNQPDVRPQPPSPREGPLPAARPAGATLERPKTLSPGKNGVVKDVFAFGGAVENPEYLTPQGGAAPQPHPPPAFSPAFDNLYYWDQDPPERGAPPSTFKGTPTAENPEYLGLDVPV
Assay [3] in a line: reduced viability of SK-BR-3 breast cancer cells – cell-based, 24 h, human, pilot screen (AID 572;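 active = viability at or below 10% of carrier control in both of two separate runs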;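 note: compound exposure lasted between 18 and 24 h rather than exactly 24 h; 100% = carrier-treated control wells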). The note with it: SK-BR-3 viability, CellTiter-Glo luminescence, at 10 µM, stronger effect = lower value. Background: Cellular ATP, detected with luciferase, serves as a proxy for viable cell number.
A short description of assay [4]: HUVEC growth inhibition – cell-based, human, primary screen (AID 575;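 active = viability at or below 30% in both replicate assays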;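 note: 100% = median of untreated cell wells with 0.1% DMSO on each plate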). To be noted: HUVEC proliferation, CellTiter-Glo luminescence, 72 h; at 10 µM; stronger effect = lower value. In outline:
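Material: primary human umbilical vein endothelial cells / Schedule: 72 h exposure, 37 °C, 5% CO2, 30 min RT equilibration / Signal: ATP-based CellTiter-Glo luminescent read / Read-out basis: percent of median DMSO-control luminescence / Control set: 32 DMSO-only cell-control wells (high), 32 MePR drug-control wells (low) per plate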

Assay [5] is described as follows: H69AR cell proliferation blockers – human, duplicate replicates, primary screen (AID 580;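 active = viability at or under a set limit in both replicates, limit being median viability minus 3 SD, cut at about 48% in these data, passing the limit was not always enough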;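 note: 100% = mean luminescence of untreated wells and 0% = no signal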). To be noted: H69AR lung tumor cells viability, ATP luminescence, 72 h; at 10 µM; stronger effect = lower value.
The nature of assay [6]: MRP1 drug-resistance reversers in H69AR cells – cell-based, doxorubicin co-treatment, pilot screen (AID 601;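 active = viability loss from added drug above about 55%, and viability with drug at most 40%, in both replicates, limit read from the data, passing the limit was not always enough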). The note with it: CellTiter-Glo, 72 h, at 10 µM; for differential viability (reversal): stronger effect = higher value.
The nature of assay [7]: yeast transport mutant growth inhibition pilot in 384-well plates, post-Golgi transport modulator project (AID 636; in the data active = inhibition above about 31%). The note with it: absorbance 615 nm, about 18 h, stronger effect = higher value.
Assay [8] is described as follows: growth suppression of yeast trafficking mutant, preliminary HTS, modulators of trafficking downstream of Golgi apparatus project, 1536-format plate, OD 615 nm (AID 637; in the data active = inhibition above about 30%). The note with it: yeast transport mutant growth, absorbance 615 nm, 18 h; stronger effect = higher value.
Setting [9] is: H69AR cells + 2 uM doxorubicin, measured here: viability with 2 uM doxorubicin, stronger effect = lower value.
The mark [10] stands for this setting: H69AR cells, compound alone cytotoxicity.

The source made the active and inactive calls.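 Rule for the calls, unless noted: active = Her2 level under about 52% in both replicate screens, with viability over 70% of control (limit read from the data); inconclusive = Her2 under the limit in one screen only, or viability under 70%; inactive = Her2 level above the set limit.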

As a reminder, the viability is a read-out of living cells in per cent, often relative to untreated cells. The inhibition is the relative decrease from the control value, in per cent. Turning to `CCOC(=O)c1cc(C)sc1N1C(=O)C2C3C=CC(C3)C2C1=O` (stereo not given), the viability in assay [1] was 132%; in assay [3], 132% (inactive); in assay [4] it was 109% (inactive); in assay [5], 98.7% (inactive); in assay [6] (setting [9]), 92.8%; in assay [6] (setting [10]), 98.7%. Besides, the Her2 level in assay [2] was 94.5% (inactive). Besides, in assay [6] (H69AR cells + 2 uM doxorubicin), the differential viability (reversal) is 5.84% (inactive). Also, the values for the inhibition in assay [7] and in assay [8] were -7.67% (inactive) and -0.95% (inactive), respectively.
As to `CCCCCC1CC(CC(=O)O)C(=O)O1` (stereo not given), the viability in assay [1] is 100%; in assay [3] it was 100% (inactive); in assay [4] it was 82.5% (inactive); in assay [5] it was 104% (inactive); in assay [6] (setting [9]) it was 96.2%; in assay [6] (setting [10]), 104%. Further, the Her2 level in assay [2] was 96% (inactive). In assay [6] (H69AR cells + 2 uM doxorubicin), the differential viability (reversal) was 7.44% (inactive). The inhibition in assay [7] was -4.87% (inactive); in assay [8], 7.67% (inactive).
Take `CCCC(=O)Nc1ccc(NC(=O)C2CC2)cn1`: the viability was 108% in assay [1]; 108% (inactive) in assay [3]; 105% (inactive) in assay [4]; 102% (inactive) in assay [5]; 95.4% in assay [6] (setting [9]); 102% in assay [6] (setting [10]). Moreover, the Her2 level in assay [2] is 112% (inactive). Moreover, in assay [6] (H69AR cells + 2 uM doxorubicin), the differential viability (reversal) is 6.95% (inactive). Further, the inhibition was -1.73% (inactive) in assay [7] and 5% (inactive) in assay [8].
Consider `O=C(NCCC1=CCCCC1)C1CCN(S(=O)(=O)c2cccc3nsnc23)CC1`, for which the viability in assay [1] is 104%; in assay [3], 104% (inactive); in assay [4], 58.5% (inactive); in assay [5], 96.5% (inactive); in assay [6] (setting [9]) it was 82.4%; in assay [6] (setting [10]), 96.5%. The Her2 level in assay [2] was 92.5% (inactive). Moreover, the differential viability (reversal) in assay [6] (H69AR cells + 2 uM doxorubicin) is 14.2% (inactive). Moreover, the inhibition is -5.33% (inactive) in assay [7] and 0.98% (inactive) in assay [8].
Consider `Cc1nc2ccccc2c2c1C(=O)N(CCC1=CCCCC1)C2=O`, for which the viability in assay [1] was 83.5%; in assay [3] it was 83.5% (inactive); in assay [4], 103% (inactive); in assay [5], 88.4% (inactive); in assay [6] (setting [9]) it was 89.7%; in assay [6] (setting [10]) it was 88.4%. The Her2 level in assay [2] is 87% (inactive). Moreover, the differential viability (reversal) in assay [6] (H69AR cells + 2 uM doxorubicin) is -1.33% (inactive). Moreover, the results for the inhibition in assay [7] and in assay [8] were -3.42% (inactive) and -1.17% (inactive), respectively.
As for `CCOC(=O)CSc1nc(N)c2c3c(sc2n1)CCCC3`, the viability in assay [1] was 104%; in assay [3], 104% (inactive); in assay [4] it was 78.7% (inactive); in assay [5] it was 89.3% (inactive); in assay [6] (setting [9]), 89.3%; in assay [6] (setting [10]), 89.3%. In assay [2], the Her2 level is 96.5% (inactive). The differential viability (reversal) in assay [6] (H69AR cells + 2 uM doxorubicin) was 0.02% (inactive). Moreover, the figures for the inhibition in assay [7] and in assay [8] were 0.8% (inactive) and 2.58% (inactive), respectively.
As to `CCOC(=O)c1cccnc1SCC(=O)NC(C)CC` (stereo not given), the viability in assay [1] is 92%; in assay [3] it was 92% (inactive); in assay [4], 96.7% (inactive); in assay [5], 102% (inactive); in assay [6] (setting [9]), 92.3%; in assay [6] (setting [10]) it was 102%. In addition, in assay [2], the Her2 level is 93% (inactive). Also, the differential viability (reversal) in assay [6] (H69AR cells + 2 uM doxorubicin) is 9.73% (inactive). Besides, the inhibition is 2.08% (inactive) in assay [7] and -3.61% (inactive) in assay [8].
Turning to `COC(=O)c1ccc2ncccc2c1`, the viability in assay [1] is 110%; in assay [3], 110% (inactive); in assay [4], 111% (inactive); in assay [5], 107% (inactive); in assay [6] (setting [9]), 98.8%; in assay [6] (setting [10]) it was 107%. Also, the Her2 level in assay [2] was 131% (inactive). For the same compound, in assay [6] (H69AR cells + 2 uM doxorubicin), the differential viability (reversal) is 7.81% (inactive). Moreover, the inhibition was -1.32% (inactive) in assay [7] and 7.7% (inactive) in assay [8].
`O=C(COc1ccc(Cl)cc1)NCc1nnc(SCC(=O)Nc2ccc3c(c2)OCCO3)o1`: the viability in assay [1] was 102%; in assay [3] it was 102% (inactive); in assay [4], 112% (inactive); in assay [5] it was 97.3% (inactive); in assay [6] (setting [9]) it was 101%; in assay [6] (setting [10]), 97.3%. Besides, the Her2 level in assay [2] is 122% (inactive). In addition, the differential viability (reversal) in assay [6] (H69AR cells + 2 uM doxorubicin) is -3.68% (inactive). Further, the inhibition in assay [7] was 2.82% (inactive); in assay [8], -11.7% (inactive).
Take `Cc1cc(-c2ccccc2)nc2cc(C(=O)NCCCn3ccnc3)nn12`: the viability was 104% in assay [1]; 104% (inactive) in assay [3]; 98.8% (inactive) in assay [4]; 88.2% (inactive) in assay [5]; 79.3% in assay [6] (setting [9]); 88.2% in assay [6] (setting [10]). Further, the Her2 level in assay [2] is 103% (inactive). The differential viability (reversal) in assay [6] (H69AR cells + 2 uM doxorubicin) is 8.86% (inactive). The inhibition in assay [7] is -6.13% (inactive); in assay [8] it was -1.45% (inactive).
On to `COCCn1c(SCc2csc(-c3ccccc3)n2)nc2ccccc21`, for which the viability in assay [1] was 94%; in assay [3] it was 94% (inactive); in assay [4], 71.5% (inactive); in assay [5] it was 88.5% (inactive); in assay [6] (setting [9]), 91.5%; in assay [6] (setting [10]), 88.5%. The Her2 level in assay [2] is 98.5% (inactive). In addition, in assay [6] (H69AR cells + 2 uM doxorubicin), the differential viability (reversal) is -2.99% (inactive). The inhibition was 1.3% (inactive) in assay [7] and -8.03% (inactive) in assay [8].
`CCCCOc1ccc(-c2nnc(N)s2)cc1`: the viability is 85.5% in assay [1]; 85.5% (inactive) in assay [3]; 93.3% (inactive) in assay [4]; 98.5% (inactive) in assay [5]; 85.9% in assay [6] (setting [9]); 98.5% in assay [6] (setting [10]). Further, the Her2 level in assay [2] is 98% (inactive). For the same compound, the differential viability (reversal) in assay [6] (H69AR cells + 2 uM doxorubicin) was 12.6% (inactive). In addition, the values for the inhibition in assay [7] and in assay [8] were 3.33% (inactive) and 1.15% (inactive), respectively.
With `CC1NC(=O)NC1CCCCCC(=O)NCCc1ccccc1` (stereo not given), the viability in assay [1] is 112%; in assay [3] it was 112% (inactive); in assay [4] it was 90.4% (inactive); in assay [5], 93.3% (inactive); in assay [6] (setting [9]), 85.9%; in assay [6] (setting [10]), 93.3%. Besides, in assay [2], the Her2 level is 80% (inactive). Besides, the differential viability (reversal) in assay [6] (H69AR cells + 2 uM doxorubicin) was 7.38% (inactive). Besides, the inhibition in assay [7] is -5.07% (inactive); in assay [8] it was 0.79% (inactive).
With `Cc1ccccc1-n1c(=O)c2ccccc2n2nnnc12`, the viability was 80% in assay [1]; 80% (inactive) in assay [3]; 101% (inactive) in assay [4]; 93% (inactive) in assay [5]; 94.1% in assay [6] (setting [9]); 93% in assay [6] (setting [10]). The Her2 level in assay [2] is 112% (inactive). In assay [6] (H69AR cells + 2 uM doxorubicin), the differential viability (reversal) was -1.09% (inactive). Besides, the inhibition in assay [7] is 0% (inactive); in assay [8], -15.6% (inactive).
On to `CCC1(C)Cc2c(C#N)c(N)n(-c3ccccc3)c(=O)c2CO1` (stereo not given), for which the viability in assay [1] is 100%; in assay [3], 100% (inactive); in assay [4], 104% (inactive); in assay [5], 109% (inactive); in assay [6] (setting [9]), 89.7%; in assay [6] (setting [10]), 109%. In addition, the Her2 level in assay [2] is 106% (inactive). Further, in assay [6] (H69AR cells + 2 uM doxorubicin), the differential viability (reversal) is 19.4% (inactive). Further, the inhibition in assay [7] is -0.13% (inactive); in assay [8], -3.64% (inactive).
On to `Cc1ccc(-c2noc(CCC(=O)NCCc3ccccc3Cl)n2)cc1`, for which the viability in assay [1] is 77.5%; in assay [3] it was 77.5% (inactive); in assay [4], 103% (inactive); in assay [5], 99.6% (inactive); in assay [6] (setting [9]), 87.7%; in assay [6] (setting [10]) it was 99.6%. Also, the Her2 level in assay [2] was 90% (inactive). Moreover, the differential viability (reversal) in assay [6] (H69AR cells + 2 uM doxorubicin) is 12% (inactive). Also, the results for the inhibition in assay [7] and in assay [8] were -3.29% (inactive) and -5.17% (inactive), respectively.

(Values after PubChem BioAssay.)
